High-throughput results (PubChem BioAssay)
ADAM10 inh – human ADAM10 inhibitors, primary screen, biochemical, QFRET, HTS | Disintegrin and metalloproteinase domain-containing protein 10 (Homo sapiens), O14672 | recombinant ADAM10, EDANS/DABCYL FRET peptide cleavage, 3 h | inhibition, % at 7 µM | actives 0.62% (n = 370,000);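 active = inhibition above a per-campaign cutoff equal to the mean of compounds falling between control-based bounds plus 3 SD, cut at about 20% in these data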;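 note: 0% = DMSO wells while the 100% control is not disclosed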
KLK7 zymogen act – proKLK7 zymogen activators, primary screen, biochemical, fluorescence intensity. purified proKLK7, EDANS-DABCYL substrate fluorescence; 100% is mature enzyme control, 0% vehicle. activation, % at 7 µM. actives 0.9% (n = 370,000);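 active = activation above the mean of all tested compounds plus 3 SD, computed per campaign excluding outliers beyond control limits, cut at about 13% in these data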
ADAM17 inh – ADAM17 inhibitors, primary screen, biochemical, QFRET | recombinant ADAM17, EDANS/DABCYL FRET peptide cleavage | inhibition, % at 6.95 µM | actives 0.83% (n = 370,000);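 active = inhibition above the mean of compounds lying between control limits plus 3 SD, set per campaign, cut at about 8.5% in these data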;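 note: 0% = DMSO-only wells as the low control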
GASC-1 inh – inhibitors of GASC-1 histone demethylase, primary screen, biochemical, fluorescence, DELFIA europium; Lysine-specific demethylase 4C (Homo sapiens), Q9H3R0; GST-JMJD2C(1-420) H3K9me3 demethylation; inhibition, % at 2.35 µM; actives 0.069% (n = 330,000); AID 2099, 2009;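 active = more than half of a compound's replicate wells show inhibition beyond 50%, single wells judged on their own value; inconclusive = some, but no more than half, of replicates pass 50% inhibition; inactive = no replicate passes 50% inhibition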;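 note: signal counts dimethyl H3K9 product captured on neutravidin plate; 0% = median of DMSO wells and 100% = 0.3 times that DMSO median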
Target sequence (Q9H3R0 1-420 limits assumed): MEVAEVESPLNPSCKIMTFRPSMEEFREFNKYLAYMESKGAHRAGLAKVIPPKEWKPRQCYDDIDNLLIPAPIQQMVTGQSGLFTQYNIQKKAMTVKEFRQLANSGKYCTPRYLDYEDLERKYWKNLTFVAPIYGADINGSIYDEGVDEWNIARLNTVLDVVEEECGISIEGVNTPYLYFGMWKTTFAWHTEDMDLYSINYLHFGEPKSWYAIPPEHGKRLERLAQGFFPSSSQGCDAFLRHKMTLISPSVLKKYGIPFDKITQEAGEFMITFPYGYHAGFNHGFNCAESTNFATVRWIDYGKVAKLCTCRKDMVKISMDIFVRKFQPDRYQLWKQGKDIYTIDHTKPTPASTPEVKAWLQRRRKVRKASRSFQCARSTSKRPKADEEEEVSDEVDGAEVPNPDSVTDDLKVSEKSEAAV
NR2E3 ag-1 – NR2E3 agonists in two-hybrid cells, primary screen, cell-based, luminescence, CHO-S, Gal4-NCOR/VP16-NR2E3. actives 0.35% (n = 360,000). inhibition of corepressor binding, % at 3.98 µM. luciferase;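 active = inhibition above the mean of all tested compounds plus 3 SD, cut at about 70% in these data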;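 note: 0% = DMSO with NR2E3 transfected cells and 100% = cells lacking NR2E3 construct; higher means lower luciferase signal from less NR2E3 corepressor binding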
NR2E3 ag-2 – inhibitors of NR2E3-RetCOR corepressor binding, primary screen, NR2E3 agonist project, biochemical, TR-FRET, GST-NR2E3, biotin-RetCOR. 1536-well. inhibition of corepressor binding, % at 4.78 µM. actives 0.12% (n = 320,000);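 active = percent inhibition above the cutoff of mean plus 3 SD of all tested compounds, set per screening campaign, cut at about 20% in these data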;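 note: 0% = DMSO wells and 100% = biotin wells as full block of FRET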
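Assay system: NR2E3–RetCOR corepressor complex. Quantity: 1.35 nM GST-NR2E3. Buffer or medium: pH 7.5 Tris-based buffer. Reagent: biotinylated RetCOR corepressor at 7 nM final. Schedule: 5 h at 4 °C. Detection: TR-FRET, emission read at 617 and 671 nm. Replicates: one well per compound, singlicate testing.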
KLK7 act conf – proKLK7 zymogen activators, confirmation, biochemical, fluorescence intensity, triplicate; shares compounds with KLK7 zymogen act; purified proKLK7, EDANS-DABCYL substrate fluorescence; scaled: vehicle 0, mature enzyme 100; activation, % at 7 µM; actives 68% (n = 3,200); AID 686949, 2013;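 active = activation, as change over the incubation, above the mean of all tested compounds plus 3 SD, cut at about 13% in these data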
EDANS interfere – EDANS-DABCYL substrate optical interference, artefact control for kallikrein-7 zymogen activator project, biochemical, fluorescence intensity, high throughput. shares compounds with KLK7 zymogen act. no enzyme, 4 h; solvent 0%, active enzyme control 100%. activation, % at 7 µM. actives 80% (n = 3,200). AID 686952, 2013;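 active = activation above the all-compound mean plus 3 SD, ignoring values outside control-based bounds, cut at about 4.8% in these data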;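 note: value is the 4 h activation minus the activation read at time zero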
Starred values were filed as active, the others as inactive; i = inactive; u = inconclusive; x = no result shown. Sampled rows, rich in hits. Any-hit rate of the full collection: about 2.5%.

SMILES	ADAM10 inh	KLK7 zymogen act	ADAM17 inh	GASC-1 inh	NR2E3 ag-1	NR2E3 ag-2	KLK7 act conf	EDANS interfere
O=C(c1cnn2c(C(F)(F)F)cc(-c3cccs3)nc12)N1CCN(C(c2ccccc2)c2ccccc2)CC1	-35.1	-2.3	-10.0	-5.1	-5.8	-1.5	x	x
O=C(O)c1ccc(N/N=C/C2=Cc3ccccc3OC2)cc1	-29.0	14.5*	-10.2	11.1	-112.3	-0.3	4.3	11.0*
CCCCn1nc2cc(C(=O)NCC3CC3)ccc2c1OCC	i	17.6*	-241.8	6.4	16.4	1.4	-2.9	-5.4
NC(=O)NC(CC(=O)Nc1cccnc1)c1cccc(Br)c1 (stereo not drawn)	2.4	-0.3	-0.6	7.1	-17.3	1.2	x	x
CN1CCN(c2nc(-c3ccccn3)nc3ccccc23)CC1	-9.4	-0.1	1.5	2.8	-21.8	2.6	x	x
CC(Nc1ccc2c(c1)OCCO2)C(=O)Nc1ccc2c(c1)OCO2 (stereo not drawn)	-7.0	48.9*	-8.8	-4.2	-11.4	1.0	39.4*	51.8*
COc1ccc(C)cc1N(C(=O)c1cccc(F)c1)c1nc2ccccc2s1	5.3	10.3	3.1	5.3	-4.1	2.2	x	x
COc1ccc(-n2c(=S)[nH]c3cc(C(=O)NCc4ccccc4OC)ccc3c2=O)c(OC)c1	14.4	0.3	5.7	-3.7	14.7	-1.4	x	x
CC1(C)CC(=O)c2cc(OCC(=O)N3CCOCC3)ccc2O1	i	44.3*	-334.1	3.2	-11.7	2.5	71.5*	80.7*
CCN(CC)CCN1C(=O)c2ccccc2NC1c1ccc(C)cc1 (stereo not drawn)	i	74.6*	-270.6	6.1	-24.2	3.8	28.8*	37.1*
O=C(N[C@@H](Cc1ccccc1)C(=O)OCc1ccccc1)c1nc[nH]c1C(=O)NC(c1ccccc1)c1ccccc1	13.4	-0.2	8.1	0.3	-34.4	5.2	x	x
CCOC(=O)N1CCC(NC(=O)c2ccc3c(c2)N(C)CCS3)CC1	i	50.7*	i	x	3.2	-2.6	66.3*	72.6*
COc1ccc(OC)c(-c2cnc(OC(C)(C)C)nc2OC(C)(C)C)c1	-4.3	0.0	-3.7	-0.6	12.5	0.1	x	x
COc1ccc(-c2cc(C(=O)N/N=C/c3cccnc3)c3cc(C)cc(C)c3n2)cc1	-187.2	112.5*	-66.4	0.2	-11.1	x	-312.6	-284.8
CC(NC(=O)c1cc2c(=O)n3ccccc3nc2n(CC2CCCO2)c1=N)c1ccccc1 (stereo not drawn)	i	11.8	i	-19.0	-3.9	-4.9	x	x
CCOC(=O)C1(C)CCCN(C(=O)c2cccc(C#N)c2)C1 (stereo not drawn)	1.9	-0.2	0.9	x	-27.6	x	x	x
COc1ccc(/C=C2\NC(=O)C(C=NCc3ccccc3)=C2O)cc1	-5.2	-0.5	0.6	-33.4	5.2	4.1	x	x
O=C1CC(N(O)c2ccccc2)C(=O)N1c1ccc(Cl)c(Cl)c1 (stereo not drawn)	-24.5	33.9*	-2.1	-1.4	-46.5	-5.4	459.4*	467.3*
O=C(OCCOc1ccccc1)c1cc(S(=O)(=O)N2CCOCC2)ccc1Cl	-0.9	0.2	-0.6	-0.7	-16.4	2.1	x	x
